Measured values as given in ChEMBL document CHEMBL4184106, “Discovering alkylamide derivatives of bexarotene as new therapeutic agents against triple-negative breast cancer” (Bioorg Med Chem Lett, 2018).
The source made the active and inactive calls. The rule behind the calls is not given here.

Experiments:
MCF7 [1] = experiment: Inhibition of mammosphere formation in human MCF7 cells assessed as ratio of C-Myc to beta actin level at 5 uM by Western blot analysis (Rvb= 1); type: functional
In short: (§1)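 Post-treatment cell lysates were probed by Western blot for CSC markers, with β-actin as the loading control. Band densitometry was normalized to DMSO-treated samples.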

MCF-10A [2] = experiment: Cytotoxicity against human MCF10A cells assessed as reduction in cell viability by MTT assay; type: cell-based
MDA-MB-231 [3] = experiment: Induction of apoptosis in human MDA-MB-231 cells assessed as ratio of cleaved caspase-8 to beta-actin level at 5 uM by western blot analysis (reference value: 1); type: functional
MCF-10A [4] = experiment: Induction of apoptosis in human MCF10A cells assessed as ratio of cleaved caspase-9 to beta-actin level at 5 uM by western blot analysis (reference value: 1); type: cell-based
BT-549 [5] = experiment: Induction of apoptosis in nuclear fractions of human BT549 cells assessed as ratio of cleaved PARP to beta-actin level at 5 uM by western blot analysis (reference value: 1); type: functional
MDA-MB-231 [6] = experiment: Anti-migratory activity against human MDA-MB-231 cells assessed as reduction in wound closure at 2 uM up to 24 hrs by wound-healing assay; type: functional, cell-based
In short: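 MDA-MB-231 monolayer was scratched to make a wound gap. Cells were treated alongside a DMSO vehicle control, and migration into the gap was imaged at 24 h.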

MCF7 [7] = experiment: Down regulation of c-Myc expression in human MCF7 cells at 5 uM by Western blot analysis; type: functional
In short: (§2)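 MCF-7 cells were treated and lysates probed by Western blot for CSC-related markers, with β-actin as loading control. Band densitometry was normalized to DMSO-treated samples.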

MCF7 [8] = experiment: Down regulation of KLF4 expression in human MCF7 cells at 5 uM by Western blot analysis; type: functional; in short: as §2
MCF7 [9] = experiment: Down regulation of Sox-2 expression in human MCF7 cells at 5 uM by Western blot analysis; type: functional; in short: as §2
MDA-MB-231 [10] = experiment: Down regulation of KLF4 expression in human MDA-MB-231 cells at 5 uM by Western blot analysis; type: functional
MCF7 [11] = experiment: Inhibition of mammosphere formation in human MCF7 cells assessed as ratio of Nanog to beta actin level at 5 uM by Western blot analysis (Rvb= 1); type: functional; in short: as §1
BT-549 [12] = experiment: Inhibition of mammosphere formation in human BT549 cells assessed as ratio of C-Myc to beta actin level at 5 uM by Western blot analysis (Rvb= 1); type: functional
MDA-MB-231 [13] = experiment: Effect on beta-catenin translocation in cytosolic fraction of human MDA-MB-231 cells assessed as ratio of beta-catenin to beta-actin level at 5 uM by Western blot analysis (reference value: 1); type: functional
BT-549 [14] = experiment: Effect on beta-catenin translocation in cytosolic fraction of human BT549 cells assessed as ratio of beta-catenin to beta-actin level at 5 uM by Western blot analysis (reference value: 1); type: functional

SMILES: C=C(c1ccc(C(=O)NCCN2CCCC2)cc1)c1cc2c(cc1C)C(C)(C)CCC2(C)C
- Ratio (MCF7 [1]): 0.8
- Activity (MCF-10A [2]): Non-Toxic
- Ratio (MDA-MB-231 [3]): 3.7
- Ratio (MCF-10A [4]): 1
- Ratio (BT-549 [5]): 2.5
- Activity (MDA-MB-231 [6]): Active
- Activity (MCF7 [7]): 10 - 30%
- Activity (MCF7 [8]): 10 - 30%
- Activity (MCF7 [9]): 60%
- Activity (MDA-MB-231 [10]): 50%
- Ratio (MCF7 [11]): 0.8
- Ratio (BT-549 [12]): 0.8
- Ratio (MDA-MB-231 [13]): 2.1
- Ratio (BT-549 [14]): 2.4
